The text below walks through data of ChEMBL document CHEMBL3351227, “Solving the supply of resveratrol tetramers from Papua New Guinean rainforest anisoptera species that inhibit bacterial type III secretion systems” (J Nat Prod, 2014).

Assay [1] can be described thus: Inhibition of YopE in Yersinia pseudotuberculosis YPIII PIB102-Elux measured after 3 hrs 15 mins by luminescent reporter-gene assay. The gist of the method:
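Strain was grown on LB agar with 25 μg/mL chloramphenicol for 48 h at 26 °C, then in BHI with chloramphenicol for 12−16 h at 26 °C. It was diluted to OD620 0.2, then 1 in 4 into Ca2+-depleted BHI (5 mM EGTA, 20 mM MgCl2). Compounds were tested at 10–100 μM. Incubation was 1 h at 26 °C, 3 h at 37 °C, then 15 min at 26 °C. Luminescence was read after adding 0.1% decanal, and IC50 was interpolated from dose–response.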

Assay [2] in a line: Inhibition of YopH in Yersinia pseudotuberculosis YPIII PIB102-Elux using p-nitrophenyl phosphate as substrate measured after 3 hrs 15 mins by phosphatase enzyme assay. The gist of the method: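 Same YopE-reporter culture and incubation, with Ca2+-depleted BHI and compounds at 10–100 μM. Before decanal addition, an aliquot went into pNPP (12.5 mM in 20 mM MES pH 5.0, 0.8 mM DTT). This was incubated 15 min at 37 °C, stopped with NaOH and read at 405 nm. IC50 was interpolated from dose–response curves. Bacteria in BHI with 2.5 mM Ca2+ were the negative control.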

Assay [3] deals with Yersinia pseudotuberculosis YPIII. The experiment in a line: Antimicrobial activity against Yersinia pseudotuberculosis YPIII PIB102-Elux at 364 uM by spectrophotometry. Format: functional.

Molecules are shown by their SMILES. Calls of active or inactive are those of the source. The rule behind the calls is not given here.

The IC50 is the concentration that inhibits the measured activity by half. For the molecule `Oc1ccc([C@@H]2c3c(O)cc(O)cc3[C@@H]3c4c(cc(O)cc4[C@H]2[C@@H]2c4cc(O)cc5c4[C@@H](c4cc(O)cc(O)c4[C@H]2c2ccc(O)cc2)[C@H](c2ccc(O)cc2)O5)O[C@H]3c2ccc(O)cc2)cc1`, the values for the IC50 in assay [1] and in assay [2] were 8.8 µM and 2.9 µM, respectively. Moreover, the outcome in assay [3] was inactive.

As to `CN[C@@H]1[C@H](O[C@H]2[C@H](O[C@H]3[C@H](O)[C@@H](O)[C@H](N=C(N)N)[C@@H](O)[C@@H]3N=C(N)N)O[C@@H](C)[C@]2(O)C=O)O[C@@H](CO)[C@H](O)[C@H]1O` [STREPTOMYCIN], the half-inhibitory concentration (IC50) in assay [1] stood at 38 µM; in assay [2], 31 µM.

Take `Oc1ccc([C@@H]2c3c(O)cc(O)cc3[C@@H]3c4c(cc(O)c5c4[C@@H]2[C@H](c2ccc(O)cc2)[C@H]5c2cc(O)cc4c2[C@@H](c2cc(O)cc(O)c2)[C@H](c2ccc(O)cc2)O4)O[C@H]3c2ccc(O)cc2)cc1` [Vaticanol B]: the IC50 in assay [1] was 9.9 µM; in assay [2], 3.3 µM.

For `OC[C@H]1O[C@@H](Oc2cc3c4c(c2)[C@@H]([C@@H]2c5cc(O)cc6c5[C@@H](c5cc(O)cc(O)c5[C@H]2c2ccc(O)cc2)[C@H](c2ccc(O)cc2)O6)[C@H](c2ccc(O)cc2)c2c(O)cc(O)cc2[C@H]4[C@H](c2ccc(O)cc2)O3)[C@H](O)[C@@H](O)[C@@H]1O` [VATALBINOSIDE A], the results for the IC50 in assay [1] and in assay [2] were 12.5 µM and 4.5 µM, respectively. In addition, the result in assay [3] was inactive.
